In brackets after ≈: the same amount, converted by molar mass.
Experiments:
Assay type in all cases: functional
[1] = tested on: Candida albicans; test: Tested for minimum subinhibitory concentration against Candida albicans 26 (Candida albicans) at pH 4.5.
Method in brief: (§1)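 Malt extract broth microdilution at initial pH 4.5, 1×10^3 CFU/0.2 mL well, final compound 0.05–100 μg/mL diluted from DMSO/Tween 80 stocks. Incubation was 48 h at 30 °C with macroscopic reading. MSIC was the lowest concentration causing visible growth inhibition in at least two of three triplicates.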

[2] = tested on: Candida albicans; test: Tested for minimum inhibitory concentration against Candida albicans 4 (Candida albicans) at pH 4.5.
Method in brief: (§2)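 Broth microdilution in malt extract broth, initial pH 4.5 or 6.5, with 1×10^3 CFU per 0.2 mL well of thawed stored cultures. Compound stocks were made in 5% DMSO/0.2% Tween 80 and diluted to final 0.05–100 μg/mL. Plates were incubated 48 h at 30 °C and read macroscopically. MIC was the lowest concentration with no detectable growth. Vehicle-only wells served as controls.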

[3] = tested on: Candida albicans; test: Tested for minimum inhibitory concentration against Candida albicans 90 (Candida albicans) at pH 6.5.
Method in brief: (§3)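 Broth microdilution in malt extract broth, initial pH 6.5, 1×10^3 CFU per 0.2 mL well, from liquid-nitrogen-stored Sabouraud cultures. Compound from 0.08% stock in 5% DMSO/0.2% Tween 80, final 0.05–100 μg/mL. Visual reading after 48 h at 30 °C. MIC = lowest concentration with no detectable growth. Vehicle-only negative controls.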

[4] = organism: Mus musculus; test: Tested for efficacy of compound in experimental vaginal candidosis (mouse) after oral treatment at dosage of 4 x150 mg kg e-1
Method in brief: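 Vaginal candidiasis in hormonally conditioned female NMRI mice (18–20 g), 10 per group, inoculated intravaginally with 50 μL Sabouraud's glucose broth containing 3.5×10^4 CFU C. albicans no. 124. Dosed four times per gavage, 2 h before and 2, 18 and 24 h after infection. Vaginal swabs plated on Sabouraud's glucose agar with streptomycin (0.1 mg/mL), 48 h at 37 °C. Cure = failed reisolation.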

[5] = tested on: Meyerozyma guilliermondii; test: Tested for minimum inhibitory concentration against Candida guilliermondii 80 (C.g) at pH 4.5.; method in brief: as §2
[6] = tested on: Rattus norvegicus; test: Tested for efficacy of compound in experimental vaginal candidosis (rat) after intraperitoneal treatment at dosage of 2x 100 mg kg e-1
Method in brief: (§4)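 Female Wistar rats (~150 g; 10 per group) were hormonally conditioned and infected intravaginally with 3.5×10^4 CFU C. albicans no. 124 in 50 μL broth. Intraperitoneal dosing was given twice, 2 h before and 18 h after infection. Swabs taken one day after the last dose were plated on streptomycin Sabouraud agar (48 h, 37 °C). Cure meant failed reisolation.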

[7] = tested on: Mus musculus; test: Tested for efficacy of compound in experimental systemic candidosis (mouse) after intraperitoneal treatment at dosage of 8 *50 mg kg e-1
Method in brief: (§5)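 Mice (female NMRI, 18–20 g; 10 per group) infected by tail-vein injection of 10⁶ CFU C. albicans no. 124. Compound was given intraperitoneally twice daily on 4 consecutive days, starting 2 h before inoculation. Efficacy was scored as survival rate up to day 9 after infection.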

[8] = tested on: Candida tropicalis; test: Tested for minimum subinhibitory concentration against Candida tropicalis 43 (C.t) at pH 6.5.
Method in brief: (§6)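 Malt extract broth microdilution, initial pH 6.5, inoculum 1×10^3 CFU per 0.2 mL well. Compound diluted from 0.08% stock (5% DMSO/0.2% Tween 80) to final 0.05–100 μg/mL. Macroscopic reading after 48 h, 30 °C. MSIC = lowest concentration giving visible growth inhibition in at least two of three triplicates. Vehicle-only negative controls.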

[9] = tested on: Candida albicans; test: Tested for minimum inhibitory concentration against Candida albicans 9 (Candida albicans) at pH 4.5.; method in brief: as §2
[10] = tested on: Candida albicans; test: Tested for minimum subinhibitory concentration against Candida albicans 124 (Candida albicans) at pH 6.5.; method in brief: as §6
[11] = tested on: Mus musculus; test: Tested for efficacy of compound in experimental systemic candidosis (mouse) after intraperitoneal treatment at dosage of 8 *100 mg kg e-1; method in brief: as §5
[12] = tested on: Mus musculus; test: Tested for efficacy of compound in experimental systemic candidosis (mouse) after intraperitoneal treatment at dosage of 8 *25 mg kg e-1; method in brief: as §5
[13] = tested on: Candida albicans; test: Tested for minimum subinhibitory concentration against Candida albicans 26 (Candida albicans) at pH 6.5.; method in brief: as §6
[14] = tested on: Candida albicans; test: Tested for minimum subinhibitory concentration against Candida albicans 88 (Candida albicans) at pH 4.5.; method in brief: as §1
[15] = tested on: Candida tropicalis; test: Tested for minimum subinhibitory concentration against Candida tropicalis 43 (C.t) at pH 4.5.; method in brief: as §1
[16] = tested on: Candida albicans; test: Tested for minimum inhibitory concentration against Candida albicans 88 (Candida albicans) at pH 4.5.; method in brief: as §2
[17] = tested on: Pichia kudriavzevii; test: Tested for minimum inhibitory concentration against Candida krusei 132 (C.k) at pH 4.5.; method in brief: as §2
[18] = tested on: Candida albicans; test: Tested for minimum inhibitory concentration against Candida albicans 4 (Candida albicans) at pH 6.5.; method in brief: as §3
[19] = organism: Rattus norvegicus; test: Tested for efficacy of compound in experimental vaginal candidosis (rat) after tropical treatment at dosage of 9x 1% drug concentration
Method in brief: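 Hormonally conditioned female Wistar rats (~150 g; 10 per group) were infected intravaginally with 3.5×10^4 CFU C. albicans no. 124. Intravaginal gel (0.2 mL) started 2 h post-inoculation and was applied twice daily for 4 days, giving nine applications. Vaginal swabs taken one day after the last treatment were cultured on streptomycin Sabouraud agar at 37 °C for 48 h. Cure meant no reisolation.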

[20] = tested on: Candida albicans; test: Tested for minimum subinhibitory concentration against Candida albicans 124 (Candida albicans) at pH 4.5.; method in brief: as §1
[21] = tested on: Meyerozyma guilliermondii; test: Tested for minimum subinhibitory concentration against Candida guilliermondii 80 (C.g) at pH 6.5.; method in brief: as §6
[22] = tested on: Candida tropicalis; test: Tested for minimum inhibitory concentration against Candida tropicalis 43 (C.t) at pH of 6.5.; method in brief: as §2
[23] = tested on: Candida albicans; test: Tested for minimum inhibitory concentration against Candida albicans 3 (Candida albicans) at pH 4.5.; method in brief: as §2
[24] = tested on: Candida albicans; test: Tested for minimum inhibitory concentration against Candida albicans 26 (Candida albicans) at pH 4.5.; method in brief: as §2
[25] = tested on: Candida albicans; test: Tested for minimum subinhibitory concentration against Candida albicans 90 (Candida albicans) at pH 6.5.; method in brief: as §6
[26] = tested on: Candida albicans; test: Tested for minimum inhibitory concentration against Candida albicans 90 (Candida albicans) at pH 4.5.; method in brief: as §2
[27] = organism: Mus musculus; test: Tested for efficacy of compound in experimental vaginal candidosis (mouse) after oral treatment at dosage of 4 x300 mg kg e-1
Method in brief: (§7)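 Female NMRI mice (18–20 g; 10 per group) were hormonally conditioned and infected intravaginally with 3.5×10^4 CFU C. albicans no. 124 in 50 μL Sabouraud's glucose broth. Four doses were given by gavage or ip, at 2 h before and 2, 18 and 24 h after infection. One day after the last dose, vaginal swabs were plated on Sabouraud agar with streptomycin (0.1 mg/mL) for 48 h at 37 °C. Failed reisolation counted as cure.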

[28] = tested on: Mus musculus; test: Tested for efficacy of compound in experimental vaginal candidosis (mouse) after intraperitoneal treatment at dosage of 4 x50 mg kg e-1; method in brief: as §7
[29] = tested on: Pichia kudriavzevii; test: Tested for minimum inhibitory concentration against Candida krusei 132 (C.k) at pH of 6.5.; method in brief: as §2
[30] = tested on: Rattus norvegicus; test: Tested for efficacy of compound in experimental vaginal candidosis (rat) after intraperitoneal treatment at dosage of 2x 50 mg kg e-1; method in brief: as §4

MIC [2]: 6.25 µg/mL (≈ 5.55 µM) | MIC [3]: 100 µg/mL (≈ 88.8 µM) | MIC [5]: 6.25 µg/mL (≈ 5.55 µM) | MIC [9]: 12.5 µg/mL (≈ 11.1 µM) | MIC [16]: 12.5 µg/mL (≈ 11.1 µM) | MIC [17]: > 100 µg/mL | MIC [18]: 100 µg/mL (≈ 88.8 µM) | MIC [22]: 100 µg/mL (≈ 88.8 µM) | MIC [23]: 6.25 µg/mL (≈ 5.55 µM) | MIC [24]: 6.25 µg/mL (≈ 5.55 µM) | MIC [26]: 3.12 µg/mL (≈ 2.77 µM) | MIC [29]: > 100 µg/mL
SMILES: CC[C@@H](C)[C@H]1C(=O)NCC(=O)N(C)[C@@H](C(C)C)C(=O)N[C@@H](Cc2ccc(OC)cc2)C(=O)O[C@H](C)C(=O)N2CCCC[C@H]2C(=O)N(C)[C@@H](C(C)C)C(=O)N[C@@H](C(C)C)C(=O)N(C)[C@@H](CC(=O)O)C(=O)N(C)[C@@H]([C@@H](C)CC)C(=O)N1C
MSIC [1]: 0.78 µg/mL | Efficacy [4]: 31% | Efficacy [6]: 76% | Efficacy [7]: 20% | MSIC [8]: 6.25 µg/mL | MSIC [10]: 3.12 µg/mL | Efficacy [11]: 100% | Efficacy [12]: 20% | MSIC [13]: 6.25 µg/mL | MSIC [14]: 0.78 µg/mL | MSIC [15]: 0.8 µg/mL | Efficacy [19]: 100% | MSIC [20]: 0.4 µg/mL | MSIC [21]: 12.5 µg/mL | MSIC [25]: 3.12 µg/mL | Efficacy [27]: 64% | Efficacy [28]: 7% | Efficacy [30]: 0%

Source: ChEMBL document CHEMBL1127799, “Derivatives of a novel cyclopeptolide. 1. Synthesis, antifungal activity, and structure-activity relationships” (1994)
